Reference: ChEMBL document CHEMBL1152541, “Staurosporine tethered peptide ligands that target cAMP-dependent protein kinase (PKA): optimization and selectivity profiling” (Bioorg Med Chem, 2009)
Each block holds one molecule with its values, some of them ahead of it. *1 amine or outer side, *2 acyl side, *3 side chain or, on linkers, in order; H or OH if unused. Where a SMILES comes first, the peptide text is derived from it. Bridges are numbered along the chain shown (N, C = ends). [ ]: non-standard residue; d: D form. The star is where a group is joined. Staurosporine = CO[C@@H]1[C@H](N(C)*)C[C@H]2O[C@]1(C)n1c3ccccc3c3c4c(c5c6ccccc6n2c5c31)C(=O)NC4; Suc = O=C(CCC(=O)[*:2])[*:1]; Dap = NC[C@H](N)C(=O)O; βAla = NCCC(=O)O

Assays:
[1] = target: RAC-beta serine/threonine-protein kinase (Homo sapiens) (UniProt P31751); assay: Binding affinity to human AKT2 at 500 nM by cell-based competition binding assay relative to control in presence of DTT
Sequence of RAC-beta serine/threonine-protein kinase (Homo sapiens) (P31751 whole entry): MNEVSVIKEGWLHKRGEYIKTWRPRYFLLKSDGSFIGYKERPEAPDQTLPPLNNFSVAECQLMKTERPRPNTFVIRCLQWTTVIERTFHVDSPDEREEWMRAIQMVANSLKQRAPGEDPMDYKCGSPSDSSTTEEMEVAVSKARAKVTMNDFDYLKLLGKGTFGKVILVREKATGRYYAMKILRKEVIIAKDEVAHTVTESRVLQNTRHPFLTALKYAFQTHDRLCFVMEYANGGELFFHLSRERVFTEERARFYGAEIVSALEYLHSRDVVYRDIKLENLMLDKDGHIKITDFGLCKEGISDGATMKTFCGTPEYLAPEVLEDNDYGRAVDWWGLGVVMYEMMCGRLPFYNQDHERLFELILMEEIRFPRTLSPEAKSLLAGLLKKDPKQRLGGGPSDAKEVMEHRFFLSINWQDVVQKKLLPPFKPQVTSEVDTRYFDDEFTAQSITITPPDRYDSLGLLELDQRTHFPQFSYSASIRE
Summary of the method: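 Kinase binding profiling ran on a commercial (Ambit) competitive binding screen against a panel of 90 kinases. The screen used reducing conditions with 7.5 mM DTT. To withstand the DTT, the bivalent ligand was tested as its amide isostere, with the disulfide replaced. A staurosporine derivative carrying a 3 β-alanine linker was run as the reference compound.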

[2] = target: T1, Tyrosine-protein kinase JAK3 (Homo sapiens) (UniProt P52333); assay: Binding affinity to human JAK3 kinase domain 2 at 500 nM by cell-based competition binding assay relative to control in presence of DTT
T1 sequence (whole entry): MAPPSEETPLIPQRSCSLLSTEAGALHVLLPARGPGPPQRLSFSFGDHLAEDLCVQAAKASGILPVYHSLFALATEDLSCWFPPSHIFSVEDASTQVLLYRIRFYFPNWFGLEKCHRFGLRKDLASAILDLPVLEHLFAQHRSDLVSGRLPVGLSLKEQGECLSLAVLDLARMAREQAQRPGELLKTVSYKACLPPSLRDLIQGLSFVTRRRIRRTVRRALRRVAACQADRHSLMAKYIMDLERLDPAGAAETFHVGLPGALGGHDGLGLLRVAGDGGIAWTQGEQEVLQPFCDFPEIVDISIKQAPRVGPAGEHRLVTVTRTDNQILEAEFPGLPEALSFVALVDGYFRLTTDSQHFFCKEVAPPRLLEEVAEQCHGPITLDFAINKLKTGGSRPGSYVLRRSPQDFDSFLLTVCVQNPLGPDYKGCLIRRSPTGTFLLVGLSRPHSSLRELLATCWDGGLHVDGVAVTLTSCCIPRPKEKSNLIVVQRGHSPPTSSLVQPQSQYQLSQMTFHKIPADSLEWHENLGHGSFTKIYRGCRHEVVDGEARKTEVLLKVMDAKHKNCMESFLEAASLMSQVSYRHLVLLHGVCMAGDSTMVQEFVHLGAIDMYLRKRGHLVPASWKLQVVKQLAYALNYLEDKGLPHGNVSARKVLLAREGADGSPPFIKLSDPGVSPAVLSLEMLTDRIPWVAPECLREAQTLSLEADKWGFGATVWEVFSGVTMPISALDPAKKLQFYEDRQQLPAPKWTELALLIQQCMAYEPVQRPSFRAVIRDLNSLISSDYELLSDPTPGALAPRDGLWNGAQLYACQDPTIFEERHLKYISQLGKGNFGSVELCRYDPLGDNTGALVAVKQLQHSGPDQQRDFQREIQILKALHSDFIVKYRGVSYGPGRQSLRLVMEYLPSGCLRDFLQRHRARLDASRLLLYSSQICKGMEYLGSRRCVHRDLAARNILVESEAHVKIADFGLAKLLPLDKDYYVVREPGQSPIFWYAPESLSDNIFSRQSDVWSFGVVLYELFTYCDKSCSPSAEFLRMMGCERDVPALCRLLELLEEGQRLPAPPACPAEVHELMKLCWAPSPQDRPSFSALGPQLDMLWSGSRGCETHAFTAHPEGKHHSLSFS
Summary of the method: (§1)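 Competition binding screen (Ambit) across a panel of 90 kinases, scoring test ligand displacement of each kinase's binding relative to control. The screen ran under reducing conditions with 7.5 mM DTT.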

[3] = target: T1, Tyrosine-protein kinase JAK3 (Homo sapiens); assay: Binding affinity to human JAK3 kinase domain 2 at 200 nM by cell-based competition binding assay relative to control in presence of DTT; summary of the method: as §1
[4] = target: Platelet-derived growth factor receptor beta (Homo sapiens) (UniProt P09619); assay: Binding affinity to human PDGFRbeta at 200 nM by cell-based competition binding assay relative to control in presence of DTT
Sequence of Platelet-derived growth factor receptor beta (Homo sapiens) (P09619 whole entry, the tested form may be a part): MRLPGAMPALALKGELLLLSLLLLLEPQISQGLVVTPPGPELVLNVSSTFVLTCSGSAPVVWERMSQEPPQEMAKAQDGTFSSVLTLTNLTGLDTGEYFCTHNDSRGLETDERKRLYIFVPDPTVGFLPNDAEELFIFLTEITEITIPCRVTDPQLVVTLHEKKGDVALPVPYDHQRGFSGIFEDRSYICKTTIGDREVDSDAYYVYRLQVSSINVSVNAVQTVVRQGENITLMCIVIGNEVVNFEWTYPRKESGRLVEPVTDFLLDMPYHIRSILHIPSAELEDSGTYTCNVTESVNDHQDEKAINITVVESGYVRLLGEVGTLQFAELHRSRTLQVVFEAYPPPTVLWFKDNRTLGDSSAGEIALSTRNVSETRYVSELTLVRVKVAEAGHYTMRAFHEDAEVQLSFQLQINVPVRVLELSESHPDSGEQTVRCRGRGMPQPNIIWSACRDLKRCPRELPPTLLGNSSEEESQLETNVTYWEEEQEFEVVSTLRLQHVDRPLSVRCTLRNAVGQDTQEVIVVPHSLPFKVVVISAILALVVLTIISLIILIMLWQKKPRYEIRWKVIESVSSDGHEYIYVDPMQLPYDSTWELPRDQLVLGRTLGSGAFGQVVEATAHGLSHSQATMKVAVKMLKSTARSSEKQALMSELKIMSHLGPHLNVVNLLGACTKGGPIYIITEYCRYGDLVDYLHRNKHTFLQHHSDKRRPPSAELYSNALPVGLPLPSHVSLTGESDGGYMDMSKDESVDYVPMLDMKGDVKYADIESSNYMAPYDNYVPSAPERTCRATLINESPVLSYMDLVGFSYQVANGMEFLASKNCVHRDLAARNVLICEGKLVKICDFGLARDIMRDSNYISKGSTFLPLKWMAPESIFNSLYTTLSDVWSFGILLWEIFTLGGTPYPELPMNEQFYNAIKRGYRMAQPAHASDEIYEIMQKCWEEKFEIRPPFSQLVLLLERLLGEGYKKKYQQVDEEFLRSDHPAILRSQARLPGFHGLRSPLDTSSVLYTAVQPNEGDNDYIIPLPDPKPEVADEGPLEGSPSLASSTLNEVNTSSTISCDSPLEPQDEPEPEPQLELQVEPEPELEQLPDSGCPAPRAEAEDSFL

[5] = target: Ribosomal protein S6 kinase alpha-3 (Homo sapiens) (UniProt P51812); assay: Binding affinity to human RPS6KA3 kinase domain 1 at 200 nM by cell-based competition binding assay relative to control in presence of DTT
Sequence of Ribosomal protein S6 kinase alpha-3 (Homo sapiens) (P51812 whole entry, the tested form may be a part): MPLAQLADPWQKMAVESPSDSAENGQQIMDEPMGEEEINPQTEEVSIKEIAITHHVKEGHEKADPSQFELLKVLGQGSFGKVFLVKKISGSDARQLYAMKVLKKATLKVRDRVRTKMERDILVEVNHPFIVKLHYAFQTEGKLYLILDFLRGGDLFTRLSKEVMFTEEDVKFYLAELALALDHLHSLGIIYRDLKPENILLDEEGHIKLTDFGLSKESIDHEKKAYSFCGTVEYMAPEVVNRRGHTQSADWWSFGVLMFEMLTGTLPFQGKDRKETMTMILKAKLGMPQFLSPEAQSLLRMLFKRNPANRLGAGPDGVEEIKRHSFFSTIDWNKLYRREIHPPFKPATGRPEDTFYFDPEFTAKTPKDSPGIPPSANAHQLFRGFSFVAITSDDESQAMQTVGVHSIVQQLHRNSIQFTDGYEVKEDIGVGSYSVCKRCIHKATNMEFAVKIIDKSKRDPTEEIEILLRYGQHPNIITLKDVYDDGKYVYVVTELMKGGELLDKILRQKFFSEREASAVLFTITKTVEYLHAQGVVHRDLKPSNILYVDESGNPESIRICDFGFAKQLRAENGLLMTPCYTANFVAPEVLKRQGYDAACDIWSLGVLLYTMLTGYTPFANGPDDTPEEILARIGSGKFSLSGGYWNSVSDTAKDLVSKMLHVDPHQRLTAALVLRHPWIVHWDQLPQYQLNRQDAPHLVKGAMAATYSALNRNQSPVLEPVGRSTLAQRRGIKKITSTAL

[6] = target: RAF proto-oncogene serine/threonine-protein kinase (Homo sapiens) (UniProt P04049); assay: Binding affinity to human RAF1 at 50 nM by cell-based competition binding assay relative to control in presence of DTT
Sequence of RAF proto-oncogene serine/threonine-protein kinase (Homo sapiens) (P04049 whole entry): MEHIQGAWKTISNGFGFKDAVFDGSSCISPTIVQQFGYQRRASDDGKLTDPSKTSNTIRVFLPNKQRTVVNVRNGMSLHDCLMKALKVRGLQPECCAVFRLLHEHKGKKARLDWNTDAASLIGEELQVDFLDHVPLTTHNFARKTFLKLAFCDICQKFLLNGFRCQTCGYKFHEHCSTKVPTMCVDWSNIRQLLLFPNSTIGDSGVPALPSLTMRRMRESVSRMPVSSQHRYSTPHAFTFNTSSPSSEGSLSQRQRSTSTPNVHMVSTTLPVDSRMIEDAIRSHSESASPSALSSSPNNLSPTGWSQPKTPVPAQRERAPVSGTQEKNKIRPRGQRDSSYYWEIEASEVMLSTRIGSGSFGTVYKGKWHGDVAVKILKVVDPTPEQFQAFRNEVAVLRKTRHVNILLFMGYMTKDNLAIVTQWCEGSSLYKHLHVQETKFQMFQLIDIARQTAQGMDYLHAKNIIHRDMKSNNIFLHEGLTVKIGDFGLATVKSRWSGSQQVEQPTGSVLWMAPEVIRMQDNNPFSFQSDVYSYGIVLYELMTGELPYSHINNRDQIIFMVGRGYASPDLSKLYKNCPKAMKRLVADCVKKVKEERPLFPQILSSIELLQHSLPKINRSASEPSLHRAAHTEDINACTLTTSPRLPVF

[7] = target: T2, TGF-beta receptor type-1 (Homo sapiens) (UniProt P36897); assay: Binding affinity to human TGFBR1 at 50 nM by cell-based competition binding assay relative to control in presence of DTT
T2 sequence (whole entry): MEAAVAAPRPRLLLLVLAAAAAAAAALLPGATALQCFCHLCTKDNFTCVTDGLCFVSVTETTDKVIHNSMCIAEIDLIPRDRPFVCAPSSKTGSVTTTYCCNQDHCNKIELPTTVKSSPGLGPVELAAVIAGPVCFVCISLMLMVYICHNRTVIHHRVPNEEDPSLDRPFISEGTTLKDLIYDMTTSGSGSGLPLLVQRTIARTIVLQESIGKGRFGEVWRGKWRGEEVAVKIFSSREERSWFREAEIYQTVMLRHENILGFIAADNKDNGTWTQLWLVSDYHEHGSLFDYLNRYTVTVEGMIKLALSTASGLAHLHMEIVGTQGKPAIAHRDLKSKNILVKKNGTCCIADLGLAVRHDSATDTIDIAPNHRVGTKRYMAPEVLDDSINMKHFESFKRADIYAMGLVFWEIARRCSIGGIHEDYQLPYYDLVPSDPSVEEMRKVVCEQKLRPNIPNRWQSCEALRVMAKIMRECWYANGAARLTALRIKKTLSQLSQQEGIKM

[8] = target: T3, Tyrosine-protein kinase ZAP-70 (Homo sapiens) (UniProt P43403); assay: Binding affinity to human ZAP70 at 50 nM by cell-based competition binding assay relative to control in presence of DTT
T3 sequence (whole entry): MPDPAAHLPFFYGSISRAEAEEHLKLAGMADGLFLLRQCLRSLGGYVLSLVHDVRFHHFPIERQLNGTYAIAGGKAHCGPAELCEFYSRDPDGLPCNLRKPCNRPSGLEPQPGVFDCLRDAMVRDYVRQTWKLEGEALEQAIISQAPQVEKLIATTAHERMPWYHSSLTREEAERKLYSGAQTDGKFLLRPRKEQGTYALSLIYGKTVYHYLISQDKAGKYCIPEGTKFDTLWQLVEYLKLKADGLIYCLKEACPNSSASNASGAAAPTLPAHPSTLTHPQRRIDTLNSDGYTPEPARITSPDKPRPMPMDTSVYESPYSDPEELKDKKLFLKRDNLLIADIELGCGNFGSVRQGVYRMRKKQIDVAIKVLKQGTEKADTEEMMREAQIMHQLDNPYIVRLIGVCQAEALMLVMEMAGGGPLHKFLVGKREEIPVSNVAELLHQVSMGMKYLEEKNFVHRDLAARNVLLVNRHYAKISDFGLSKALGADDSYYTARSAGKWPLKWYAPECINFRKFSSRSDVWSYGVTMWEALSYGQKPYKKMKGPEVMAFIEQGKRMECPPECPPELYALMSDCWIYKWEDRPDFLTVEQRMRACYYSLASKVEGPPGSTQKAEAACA

- Activity [1]: 37%
- Activity [2]: 3.6%
Structure (SMILES): CO[C@@H]1[C@H](N(C)C(=O)CCC(=O)NCCC(=O)NCCC(=O)NCCC(N)=O)C[C@H]2O[C@]1(C)n1c3ccccc3c3c4c(c5c6ccccc6n2c5c31)C(=O)NC4

- Activity [3]: 4.6%
- Activity [4]: 3.2%
- Activity [5]: 100%
Structure (SMILES): CO[C@@H]1[C@H](N(C)C(=O)CCC(=O)NCCC(=O)NCCC(=O)NCCC(=O)NCCC(=O)NCCC(=O)NCCC(=O)NCCC(=O)N[C@H]2CSSC[C@@H](C(=O)NCC(N)=O)NC(=O)CNC(=O)[C@H](Cc3ccccc3)NC(=O)[C@H](C(C)C)NC(=O)[C@H](CCCNC(=N)N)NC(=O)[C@H](Cc3ccccc3)NC(=O)[C@H](C(C)C)NC2=O)C[C@H]2O[C@]1(C)n1c3ccccc3c3c4c(c5c6ccccc6n2c5c31)C(=O)NC4 ({Staurosporine-Suc-βAla-βAla-βAla-βAla-βAla-βAla-βAla}-CVFRVFGCG-NH2; disulfide 1-8)

- Activity [6]: 100%
- Activity [7]: 100%
- Activity [8]: 57%
Structure (SMILES): CO[C@@H]1[C@H](N(C)C(=O)CCC(=O)NCCC(=O)NCCC(=O)NCCC(=O)NCCC(=O)NCCC(=O)NCCC(=O)NCCC(=O)N[C@H]2CNC(=O)C[C@@H](C(N)=O)NC(=O)CNC(=O)[C@H](Cc3ccccc3)NC(=O)[C@H](C(C)C)NC(=O)[C@H](CCCNC(=N)N)NC(=O)[C@H](Cc3ccccc3)NC(=O)[C@H](C(C)C)NC2=O)C[C@H]2O[C@]1(C)n1c3ccccc3c3c4c(c5c6ccccc6n2c5c31)C(=O)NC4 ({Staurosporine-Suc-βAla-βAla-βAla-βAla-βAla-βAla-βAla}-[Dap]VFRVFGD-NH2; lactam 1-8)
